Measurements published in ChEMBL document CHEMBL2163264, “Identification and synthesis of substituted pyrrolo[2,3-d]pyrimidines as novel firefly luciferase inhibitors” (Bioorg Med Chem, 2012).
Active and inactive are the calls of the source. The rule behind the calls is not given here.

What was measured:
[1] = target: Luciferin 4-monooxygenase (Photinus pyralis) (UniProt P08659); experiment: Mixed-type inhibition of Photinus pyralis luciferase using D-luciferin as substrate at 10 uM after 20 mins by bioluminescence assay
Chain of Luciferin 4-monooxygenase (Photinus pyralis) (P08659 whole entry): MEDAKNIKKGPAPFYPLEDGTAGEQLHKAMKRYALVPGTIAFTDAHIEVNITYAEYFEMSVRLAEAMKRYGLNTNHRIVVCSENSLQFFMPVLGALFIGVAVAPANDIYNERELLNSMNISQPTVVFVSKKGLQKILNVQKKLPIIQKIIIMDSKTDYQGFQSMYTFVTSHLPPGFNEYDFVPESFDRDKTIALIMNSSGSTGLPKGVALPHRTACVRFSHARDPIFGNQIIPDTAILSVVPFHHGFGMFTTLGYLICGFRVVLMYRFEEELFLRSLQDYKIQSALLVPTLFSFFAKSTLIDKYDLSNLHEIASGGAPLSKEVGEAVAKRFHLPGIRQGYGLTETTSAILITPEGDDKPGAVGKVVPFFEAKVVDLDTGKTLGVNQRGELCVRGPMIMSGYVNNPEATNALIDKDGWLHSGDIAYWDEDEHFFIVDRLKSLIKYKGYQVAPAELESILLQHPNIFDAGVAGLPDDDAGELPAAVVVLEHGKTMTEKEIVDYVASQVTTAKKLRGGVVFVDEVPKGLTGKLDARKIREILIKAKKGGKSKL

[2] = target: T1, Luciferin 4-monooxygenase (Photinus pyralis, UniProt P08659); experiment: Mixed-type inhibition of Photinus pyralis luciferase using D-luciferin as substrate after 20 mins by bioluminescence assay
T1 sequence (P08659 whole entry): as above
How it was run: (§1)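 Photinus pyralis firefly luciferase (32 nM) in buffer A (1 M glycine-Tris, 10 mM EDTA, 100 mM MgSO4, pH 7.8) preincubated with inhibitor or buffer 20 min in the dark at room temperature. D-luciferin varied 3.125–200 µM with ATP fixed at 250 µM. Luminescence read. Apparent Km and Vmax from nonlinear Michaelis–Menten fit. Three independent assays in triplicate.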

[3] = target: Luciferin 4-monooxygenase (Photinus pyralis) (UniProt P08659); experiment: Uncompetitive inhibition of Photinus pyralis luciferase using 50 uM D-luciferin as substrate after 20 mins by Lineweaver-Burk plot in presence of 25 to 500 uM ATP
How it was run: (§2)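 ATP-dependence kinetics: 32 nM P. pyralis luciferase in pH 7.8 glycine-Tris/EDTA/MgSO4 buffer, preincubated 20 min with inhibitor in the dark at room temperature. ATP varied 25–500 µM with D-luciferin fixed at 50 µM, read by bioluminescence. Double-reciprocal plots were examined. Apparent Km and Vmax came from nonlinear Michaelis–Menten fitting. Three independent assays in triplicate.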

[4] = target: T1, Luciferin 4-monooxygenase; experiment: Uncompetitive inhibition of Photinus pyralis luciferase using 50 uM D-luciferin as substrate after 20 mins by nonlinear regression analysis in presence of 25 to 500 uM ATP; how it was run: as §2
[5] = target: T1, Luciferin 4-monooxygenase; experiment: Competitive inhibition of Photinus pyralis luciferase using 3.125 to 200 uM D-luciferin as substrate after 20 mins by Michaelis-Menten plot in presence of 250 uM ATP; how it was run: as §1
[6] = target: T1, Luciferin 4-monooxygenase; experiment: Mixed-type inhibition of Photinus pyralis luciferase using D-luciferin as substrate after 20 mins by Michaelis-Menten plot; how it was run: as §1

SMILES	inhibition [1] [%]	IC50 [2] [nM]	further results
Nc1ccc(Oc2ncnc3c2ccn3Cc2ccccc2)cc1	46		
NC(=O)Cn1ccc2c(Oc3ccc(N)cc3)ncnc21	21		
C=C=Cn1ccc2c(Oc3ccc(N)cc3)ncnc21		9430	
Nc1ccc(Oc2ncnc3c2ccn3C2CCCC2)cc1		290	
Nc1ccc(Oc2ncnc3c2ccn3Cc2ccc(C(F)(F)F)cc2)cc1	7		
CC(C)=CCn1ccc2c(Oc3ccc(N)cc3)ncnc21		7530	
COc1ccc(Cn2ccc3c(Oc4ccc(N)cc4)ncnc32)cc1	26		
CCOC(=O)Cn1ccc2c(Oc3ccc(N)cc3)ncnc21	33		
C=C(C)Cn1ccc2c(Oc3ccc(N)cc3)ncnc21		120	
Cn1ccc2c(Oc3ccc(N)cc3)ncnc21	48		
CCn1ccc2c(Oc3ccc(N)cc3)ncnc21		3510	
CC(C)n1ccc2c(Oc3ccc(N)cc3)ncnc21		360	inhibition [3]: Active; Ki [4]: 340 nM; Ki [5]: 1430 nM; Ki [6]: 220 nM

Second part, led by results:

inhibition [1] [%]	IC50 [2] [nM]	SMILES	further results
9		CC(C)n1ccc2c(Oc3ccc(N)cc3)nc(S(C)(=O)=O)nc21	
	60	C=C(C)Cn1ccc2c(Oc3ccc(NC)cc3)ncnc21	
	70	CNc1ccc(Oc2ncnc3c2ccn3CC(C)(C)C)cc1	
	130	CNc1ccc(Oc2ncnc3c2ccn3C(C)C)cc1	
	14700	CC(C)n1ccc2c(Oc3cccc(N)c3)ncnc21	
	2240	C=CCn1ccc2c(Oc3ccc(N)cc3)ncnc21	
19		Nc1ccc(Oc2ncnc3[nH]ccc23)cc1	
	80	CC(C)(C)Cn1ccc2c(Oc3ccc(N)cc3)ncnc21	
	90	C=C(C)Cn1ccc2c(Oc3ccc(N(C)C)cc3)ncnc21	
31		CSc1nc(Oc2ccc(N)cc2)c2ccn(C(C)C)c2n1	
	10800	CC(C)n1ccc2c(Oc3ccc(N)cc3)nc(N)nc21	
	180	CC(C)n1ccc2c(Oc3ccc(N(C)C)cc3)ncnc21	
	7300	CC(C)n1ccc2c(Oc3ccccc3N)ncnc21	
	120	CN(C)c1ccc(Oc2ncnc3c2ccn3CC(C)(C)C)cc1	
	310	CC(C)Cn1ccc2c(Oc3ccc(N)cc3)ncnc21	
	6460	CC(C)CCn1ccc2c(Oc3ccc(N)cc3)ncnc21	
